pIC50: −log10 of the molar value. Each block holds one compound with its values, some of them ahead of it. Activity calls are given as the source filed them. The rule behind the calls is not given here.
Columns and labels:
HCT-116 [1] = assay: Induction of apoptosis in human HCT116 cells assessed as apoptotic cells at 0.2 uM incubated for 48 hrs by AnnexinV-FITC/PI staining based flow cytometric analysis (reference value: 6.25 to 8.23%); format: functional
Method in brief: (§1)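 HCT116 cells exposed to 0.05, 0.2 or 0.4 μM for 48 h. Apoptotic cells quantified by flow cytometry, n = 3.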

HCT-116 [2] = assay: Induction of cell cycle arrest in human HCT116 cells assessed as accumulation at G2 phase at 0.4 uM incubated for 24 hrs by propidium iodide staining based flow cytometry (reference value: 18.51 to 20.82%); format: functional
[3] = molecular target: T1, DNA topoisomerase 1 (Homo sapiens) (UniProt P11387); assay: Inhibition of Top1 (unknown origin) at 83.3 uM using supercoiled pBR322 plasmid DNA as substrate incubated for 15 mins by PI staining based agarose gel electrophoresis analysis
T1 sequence (whole entry): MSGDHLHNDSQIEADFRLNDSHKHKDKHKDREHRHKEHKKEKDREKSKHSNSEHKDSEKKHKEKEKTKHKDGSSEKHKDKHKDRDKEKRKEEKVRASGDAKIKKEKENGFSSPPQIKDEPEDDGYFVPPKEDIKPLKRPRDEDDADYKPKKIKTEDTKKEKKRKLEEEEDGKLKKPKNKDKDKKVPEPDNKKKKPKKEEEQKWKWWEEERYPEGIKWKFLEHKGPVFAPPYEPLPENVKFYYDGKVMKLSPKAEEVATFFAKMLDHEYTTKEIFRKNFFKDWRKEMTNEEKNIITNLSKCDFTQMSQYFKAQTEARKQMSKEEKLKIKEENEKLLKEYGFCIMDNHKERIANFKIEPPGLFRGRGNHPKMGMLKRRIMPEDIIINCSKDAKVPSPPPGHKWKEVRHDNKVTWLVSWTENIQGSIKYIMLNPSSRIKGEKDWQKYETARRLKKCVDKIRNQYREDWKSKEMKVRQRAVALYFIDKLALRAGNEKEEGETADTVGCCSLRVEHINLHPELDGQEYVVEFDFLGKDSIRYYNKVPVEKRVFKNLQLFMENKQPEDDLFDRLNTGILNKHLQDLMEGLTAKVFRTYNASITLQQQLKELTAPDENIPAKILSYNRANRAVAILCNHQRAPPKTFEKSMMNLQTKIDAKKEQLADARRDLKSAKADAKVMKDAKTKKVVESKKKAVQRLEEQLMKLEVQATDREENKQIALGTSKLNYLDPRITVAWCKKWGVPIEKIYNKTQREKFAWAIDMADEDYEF

HCT-116 [4] = assay: Antiproliferative activity against human HCT116 cells incubated for 72 hrs by CCK8 assay; format: functional, cell-based; settings: Homo sapiens, HCT-116, 72 h; read-out: IC50
Method in brief: (§2)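 HCT116, MCF-7 and A549 human cancer cell lines; antiproliferative activity read out by CCK8 assay. Evodiamine derivatives and camptothecin served as positive controls.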

[5] = Drug metabolism in PBS buffer assessed as H2O2-mediated 3-Fluoro-10-hydroxy-14-methyl-8,13,13b,14-tetrahydro-7H-indolo[2',3':3,4]pyrido[2,1-b]quinazolin-5-one release rate at pH 7.4 incubated for 8 hrs in presence of 0.05 mM H2O2 by HPLC analysis; format: physicochemical; settings: pH 7.4, 8 h
Method in brief: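 Release of the parent compound after treatment with H2O2 at varied concentrations, including 0.05 mM, in PBS pH 7.4. Analysed by HPLC.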

[6] = Metabolic stability in mouse liver microsomes assessed as half life at 1 uM preincubated with compound followed by NADPH addition measured upto 45 mins by LC-MS/MS analysis; format: ADME, Microsome
Method in brief: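 In vitro stability in liver microsomes; terminal half-life determined.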

[7] = Drug metabolism in human HCT116 cells assessed as 3-Fluoro-10-hydroxy-14-methyl-8,13,13b,14-tetrahydro-7H-indolo[2',3':3,4]pyrido[2,1-b]quinazolin-5-one release by measuring parent compound retention time incubated for 8 hrs by UPLC-QTOF/MS analysis; format: ADME, cell-based; settings: hct-116, 8 h
Method in brief: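 Compounds incubated with HCT116 cells; culture media analysed by HPLC after 8, 48 and 72 h. Relative release rate taken from relative peak areas; parent and product identified by retention time.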

[8] = molecular target: T2, DNA topoisomerase II (Homo sapiens) (UniProt P11388+Q02880); assay: Inhibition of Top2 (unknown origin) at 50 uM using supercoiled pBR322 plasmid DNA as substrate incubated for 30 mins by PI staining based agarose gel electrophoresis analysis; format: protein assay
HCT-116 [9] = assay: Induction of cell cycle arrest in human HCT116 cells assessed as accumulation at S phase at 0.2 uM incubated for 24 hrs by propidium iodide staining based flow cytometry (reference value: 30.31 to 40.69%); format: functional
HCT-116 [10] = assay: Induction of apoptosis in human HCT116 cells incubated for 48 hrs by AnnexinV-FITC/PI staining based flow cytometric analysis; format: functional, cell-based
[11] = molecular target: T1, DNA topoisomerase 1 (Homo sapiens); assay: Inhibition of Top1 (unknown origin) at 125 uM using supercoiled pBR322 plasmid DNA as substrate incubated for 15 mins by PI staining based agarose gel electrophoresis analysis
Method in brief: (§3)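 Top1 inhibition tested at 500, 250 and 125 μM, and over 27.9 to 250 μM for selected compounds.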

HCT-116 [12] = assay: Induction of cell cycle arrest in human HCT116 cells assessed as accumulation at G2 phase at 0.05 uM incubated for 24 hrs by propidium iodide staining based flow cytometry (reference value: 18.51 to 20.82%); format: functional
HCT-116 [13] = assay: Antitumour activity against human HCT116 cells xenografted in nude mouse assessed as tumour growth inhibition at 10 mg/kg, ip bid measured every two days for 21 days by caliper method relative to control; format: functional; settings: HCT-116, ip, read-out: TGI
Method in brief: (§4)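 HCT116 xenograft in mice. Dosing 10 mg/kg intraperitoneally over 21 consecutive days; tumour growth inhibition and body weight followed. Mean ± SEM, Student's t test versus vehicle group.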

HCT-116 [14] = assay: Induction of cell cycle arrest in human HCT116 cells assessed as accumulation at G1 phase at 0.4 uM incubated for 24 hrs by propidium iodide staining based flow cytometry (reference value: 38.49 to 51.18%); format: functional
HCT-116 [15] = assay: Induction of cell cycle arrest in human HCT116 cells assessed as accumulation at G1 phase at 0.2 uM incubated for 24 hrs by propidium iodide staining based flow cytometry (reference value: 38.49 to 51.18%); format: functional
HCT-116 [16] = assay: Induction of cell cycle arrest in human HCT116 cells assessed as accumulation at G2 phase at 0.2 uM incubated for 24 hrs by propidium iodide staining based flow cytometry (reference value: 18.51 to 20.82%); format: functional
HCT-116 [17] = assay: Induction of apoptosis in human HCT116 cells assessed as apoptotic cells at 0.05 uM incubated for 48 hrs by AnnexinV-FITC/PI staining based flow cytometric analysis (reference value: 6.25 to 8.23%); format: functional; method in brief: as §1
A549 = assay: Antiproliferative activity against human A549 cells incubated for 72 hrs by CCK8 assay; format: functional, cell-based; settings: Homo sapiens, A549, 72 h; read-out: IC50; method in brief: as §2
[18] = molecular target: T1, DNA topoisomerase 1 (Homo sapiens); assay: Inhibition of Top1 (unknown origin) at 500 uM using supercoiled pBR322 plasmid DNA as substrate incubated for 15 mins by PI staining based agarose gel electrophoresis analysis; method in brief: as §3
[19] = Drug metabolism in human HCT116 cells assessed as 3-Fluoro-10-hydroxy-14-methyl-8,13,13b,14-tetrahydro-7H-indolo[2',3':3,4]pyrido[2,1-b]quinazolin-5-one release at 0.2 mM by UPLC-QTOF/MS analysis relative to control; format: ADME, cell-based; settings: hct-116, 200 µM, TDE = time-dependent effect
MCF7 = assay: Antiproliferative activity against human MCF7 cells incubated for 72 hrs by CCK8 assay; format: functional, cell-based; settings: Homo sapiens, MCF7, 72 h; read-out: IC50; method in brief: as §2
HCT-116 [20] = assay: Induction of cell cycle arrest in human HCT116 cells assessed as accumulation at S phase at 0.05 uM incubated for 24 hrs by propidium iodide staining based flow cytometry (reference value: 30.31 to 40.69%); format: functional
[21] = Toxicity in nude mouse xenografted with human HCT116 cells assessed as change in body weight at 10 mg/kg, ip bid measured every two days for 21 days; format: organism-based, HCT-116; settings: in vivo, 504 h; method in brief: as §4
HCT-116 [22] = assay: Induction of apoptosis in human HCT116 cells assessed as apoptotic cells at 0.4 uM incubated for 48 hrs by AnnexinV-FITC/PI staining based flow cytometric analysis (reference value: 6.25 to 8.23%); format: functional; method in brief: as §1
HCT-116 [23] = assay: Induction of cell cycle arrest in human HCT116 cells assessed as accumulation at G1 phase at 0.05 uM incubated for 24 hrs by propidium iodide staining based flow cytometry (reference value: 38.49 to 51.18%); format: functional
HCT-116 [24] = assay: Induction of cell cycle arrest in human HCT116 cells assessed as accumulation at S phase at 0.4 uM incubated for 24 hrs by propidium iodide staining based flow cytometry (reference value: 30.31 to 40.69%); format: functional
[25] = molecular target: T2, DNA topoisomerase II (Homo sapiens); assay: Inhibition of Top2 (unknown origin) using supercoiled pBR322 plasmid as substrate incubated for 30 mins by PI staining based agarose gel electrophoresis analysis; format: protein assay
[26] = Toxicity in nude mouse xenografted with human HCT116 cells assessed as change in body weight at 0.5 mg/kg, ip qd measured every two days for 21 days; format: organism-based, HCT-116; settings: in vivo, 504 h
HCT-116 [27] = assay: Antitumour activity against human HCT116 cells xenografted in nude mouse assessed as tumour growth inhibition at 0.5 mg/kg, ip qd measured every two days for 21 days by caliper method relative to control; format: functional; settings: HCT-116, ip, read-out: TGI

inhibition [3]: Active | pIC50 (HCT-116 [4]): 7.80 | Drug metabolism [5]: Dose-dependent effect | half-life at 1 µM [6]: 8.36 min | inhibition [8]: Active | inhibition [11]: Active | pIC50 (A549): 7.43 | inhibition [18]: Active | pIC50 (MCF7): 7.48 | inhibition [25]: Active
Structure (SMILES): CN1c2ccc(F)cc2C(=O)N2CCc3c([nH]c4ccc(OC(=O)OCc5ccc(B6OC(C)(C)C(C)(C)O6)cc5)cc34)C21 (centres undefined)
Activity (HCT-116 [1]): 55.64% | Activity (HCT-116 [2]): 56.25% | Retention_time [7]: 11.4 min | Activity (HCT-116 [9]): 45.69% | Activity (HCT-116 [10]): Dose-dependent effect | Activity (HCT-116 [12]): 26.88% | inhibition in vivo at 10 mg/kg (HCT-116 [13]): 64.4% | Activity (HCT-116 [14]): 4.95% | Activity (HCT-116 [15]): 8.82% | Activity (HCT-116 [16]): 45.49% | Activity (HCT-116 [17]): 41.28 - 42.28% | Drug metabolism [19]: Tde | Activity (HCT-116 [20]): 38.8% | Activity [21]: Non-Toxic | Activity (HCT-116 [22]): 61.73% | Activity (HCT-116 [23]): 34.32% | Activity (HCT-116 [24]): 38.8%

Structure (SMILES): CC[C@@]1(O)C(=O)OCc2c1cc1n(c2=O)Cc2cc3c(CN(C)C)c(O)ccc3nc2-1 [TOPOTECAN]
Activity [26]: Toxic | inhibition in vivo at 0.5 mg/kg (HCT-116 [27]): 68.8%
